Assay outcomes (PubChem BioAssay)
Compounds with a hit are over-represented: about 2.4% of the library has one in this group of screens.
HMGR II inh = inhibitors of class II HMG-CoA reductase from Enterococcus faecalis; purified E. faecalis HMGR, NADPH absorbance 340 nm kinetic; inhibition, % at 10 µM; hit rate 0.41% among 190,000; AID 1066;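 active = inhibition above a set limit, the median over all tested compounds plus 3 SD, cut at about 9.5% in these data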;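 also: enzyme runs in reverse so mevalonate oxidation gives rising NADPH absorbance; 0% = complete reaction with DMSO and 100% = background rate lacking mevalonate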
Rad51 HR inh = Rad51 (human) homologous recombination inhibition; AID 1385; hRad51 DNA strand exchange, fluorescence dequenching; inhibition, % at 10 µM; Q06609; hit rate 0.085% among 200,000;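 active = inhibition above 40% at the single screening dose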;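 also: 0% = DMSO control wells and 100% = blanks with heterologous ssDNA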
Target sequence (Q06609 whole entry, looked up): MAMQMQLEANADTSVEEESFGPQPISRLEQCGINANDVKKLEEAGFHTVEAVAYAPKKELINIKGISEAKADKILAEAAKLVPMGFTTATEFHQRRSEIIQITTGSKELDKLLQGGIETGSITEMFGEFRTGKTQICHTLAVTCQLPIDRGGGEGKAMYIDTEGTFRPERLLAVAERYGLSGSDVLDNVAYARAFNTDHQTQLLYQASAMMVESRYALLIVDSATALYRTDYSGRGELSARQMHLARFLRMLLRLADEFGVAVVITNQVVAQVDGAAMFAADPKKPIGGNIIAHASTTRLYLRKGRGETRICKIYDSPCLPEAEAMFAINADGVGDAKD
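System: human Rad51 nucleoprotein filaments preassembled on unlabelled ssDNA. Reagent: labelled 47-mer dsDNA for strand exchange. Schedule: 30-min compound preincubation and 15-min exchange, both room temperature. Measured by: FRET fluorescence dequenching, excitation 485 nm, emission 520 nm. Read-out: Fluorescence-based percent inhibition, control- and blank-normalised. Benchmarks: plate controls and plate blanks.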
BB579 growth dn = yeast BB579 growth reduction in restrictive medium | S. cerevisiae BB579 growth, OD615, 48 h | inhibition, % at 10 µM | hit rate 0.51% among 140,000 | AID 804;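 active = inhibition above a set limit, 3 SD over the mean compound inhibition, cut at about 44% in these data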
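Detection: OD615 turbidity measurement; Material: Saccharomyces cerevisiae DeaD strain BB579, replicative lifespan model yeast; Timing: 48 h exposure, 30 °C; Doses: single 10 µM dose; Medium: CSMM-D restrictive synthetic medium containing dextrose (glucose); Controls: amphotericin B at 10 µg/mL as positive control.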
Yeast lifespan up = yeast lifespan extension; S. cerevisiae growth with nicotinamide, OD615; deaD strain in restrictive glucose medium; inhibition of the nicotinamide effect, % at 10 µM; hit rate 0.68% among 130,000;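 active = inhibition above a set limit, placed 3 SD over the median of all compounds, cut at about 26% in these data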;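 also: 0% = nicotinamide-treated wells and 100% = cells grown without nicotinamide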
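Buffer or medium: CSMM-D glucose medium, restrictive; test system: modified budding yeast, DeaD strain; compound: single dose 10 µM compound, 0.25% DMSO; schedule: culture preincubation 4 h, compound exposure 48 h, both 30 °C; detection: optical density (absorbance) at 615 nm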
Measles CPE = protection of cells from measles virus | protection (pct of control), % at 4 µM | hit rate 1.5% among 140,000 | Measles virus-infected cells, CPE protection, absorbance; in the data active = protection mostly above about 24%, no sharp cut-off; inactive = mostly below about 26%
Arbovirus inh = blocks arbovirus infection; hit rate 0.37% among 200,000; arbovirus infection cell-based antiviral screen; inhibition, % at 10 µM; AID 1251; in the data active = inhibition above about 30%
The depositor's hits bear a star; . = not tested or not shown.

SMILES | HMGR II inh | Rad51 HR inh | BB579 growth dn | Yeast lifespan up | Measles CPE | Arbovirus inh
Cc1ccc(-n2nc(CN3CCOCC3)c(-c3ccccc3)c2N)cc1Cl | -5.0 | -7.9 | 3.7 | -5.0 | 3.8 | -4.3
Cc1cccc2sc(NC(=O)C3=NN(c4ccccc4)C(=O)CC3)nc12 | -6.7 | 5.3 | -20.5 | 5.9 | 0.6 | 3.0
CCNc1ncnc2c1cnn2C | -2.3 | 2.0 | . | . | . | 4.5
CCN=C1SC(C(=O)Nc2ccccc2)CC(=O)N1CC (configuration not stated) | -0.8 | -5.3 | 3.2 | -11.6 | 4.9 | -0.3
Cn1cccc1Cc1nnc(SCC(=O)Nc2ccc(F)cc2)n1-c1ccc(F)cc1 | 0.9 | 2.6 | -3.7 | -6.0 | 4.3 | 7.3
CCN(c1ccccc1)S(=O)(=O)c1ccc(Cl)c(C(=O)N(CC2CCCO2)C2CCS(=O)(=O)C2)c1 (configuration not stated) | -0.1 | 11.4 | . | . | . | 1.6
CCOc1ccc(NC(=O)C2=C(C)C(=O)OC23CCC(C)CC3)cc1 (configuration not stated) | -11.1 | -0.1 | -46.2 | -13.4 | 7.4 | -1.2
CC(=O)CCc1c(C)nc2ccc(C)cc2c1Cl | -1.4 | 6.2 | . | . | . | -2.6
C=CCOc1ccc(Br)cc1/C=N/O | -3.5 | 3.3 | -20.6 | -17.7 | 12.7 | -1.4
COc1ccc(CN(CCC(c2ccccc2)c2ccc(OC(C)C)cc2)C(=O)CCl)cc1OC (configuration not stated) | -4.0 | 7.0 | -25.1 | 8.0 | 0.2 | -40.8
Cc1cccc(Nc2nnc(SC/C(O)=C(\C#N)c3nc4ccccc4[nH]3)s2)c1C | 1.0 | -31.5 | -33.8 | 4.7 | 22.9 | 28.5
O=C(Nc1ccc(N2CCN(C(=O)c3ccco3)CC2)c(Cl)c1)c1cccnc1 | -6.5 | -0.4 | . | . | . | -2.8
CC(=O)Nc1ccc(N(C)S(C)(=O)=O)cc1 | -2.3 | 0.3 | -19.4 | 2.4 | 39.5* | -0.2
S=C(Nc1ccc(Oc2ccccc2)cc1)NC1CCCCCC1 | -10.0 | 0.3 | 56.1* | -1.6 | 10.0 | -17.6
Cc1cc(C)cc(NS(=O)(=O)c2cnc(Cl)c(Cl)c2)c1 | -9.1 | 7.1 | 76.2* | -18.2 | 10.3 | 1.1
COc1ccc(C(=O)NC(=S)NNC(=O)c2ccc(NC(=O)C(C)C)cc2)cc1 | -2.9 | . | -21.3 | 33.5* | 13.7 | -16.9
CCCCCCCCCCCCCCCC[n+]1cccc2ccccc21 | 1.5 | -1.3 | 99.7* | -12.6 | 5.0 | -45.6
C/C(=N\NC(=O)COc1ccc(C(C)(C)C)cc1)c1ccc(N2CCOCC2)cc1 | 2.0 | 0.6 | -36.5 | -1.1 | 9.0 | 0.9
CCOc1ccc(N=Nc2c(=O)[nH]n3c(=O)cc(C)[nH]c23)cc1 | 2.2 | 1.1 | 4.4 | -15.2 | 18.0 | -6.1
O=C(O)c1cc(S(=O)(=O)O)ccc1O | -1.8 | 11.3 | -30.3 | -7.0 | 54.9* | 1.8
CC1CCCN(CC(=O)Nc2cccc([N+](=O)[O-])c2)C1 (configuration not stated) | -1.8 | 0.4 | -5.9 | 5.7 | 31.6* | -5.6
CCOc1ccc2ncc(S(=O)(=O)c3ccccc3)c(N3CCN(c4ccc(OC)cc4)CC3)c2c1 | 1.9 | -0.7 | -33.0 | -0.2 | 11.8 | 10.4
CCOc1cc(C)c(-c2onc(C(F)(F)F)c2-c2csc(C)n2)c(O)c1 | -5.1 | 1.3 | -48.3 | -11.6 | 45.0* | -23.8
CC1(C)CC(CC(=O)O)(c2ccc(F)cc2)CCO1 (configuration not stated) | -6.0 | -5.1 | -5.1 | -11.0 | 7.8 | -5.4
Cc1ccc(C)c(N=C2CCCN2Cc2ccccc2)c1C#N | 12.9* | 4.7 | -22.4 | . | 7.4 | 9.5
SMILES | HMGR II inh | Rad51 HR inh | BB579 growth dn | Yeast lifespan up | Measles CPE | Arbovirus inh
CC(C)c1ccc(NC(=O)C(c2ccccc2)N(Cc2ccco2)C(=O)CC2NC(=O)NC2=O)cc1 (configuration not stated) | -2.7 | 0.2 | . | . | . | -12.0
Cc1[nH]c2ccccc2c1/C=C/c1nc2ccccc2c(=O)n1-c1cccc([N+](=O)[O-])c1 | -5.2 | -11.6 | -31.7 | 16.9 | 12.5 | -2.5
CCc1cccc2c(C(=O)COC(=O)c3ccccc3)c[nH]c12 | -6.7 | -4.0 | -16.8 | 2.6 | 28.0* | 11.4
CC(=O)OCC1=C(C(=O)O)N2C(=O)C(NC(=O)c3ccc(F)cc3)C2SC1 (configuration not stated) | 11.3* | -2.0 | . | . | . | 15.9
NC(=O)CCC(NS(=O)(=O)c1ccc(Cl)cc1)C(=O)NCc1ccccc1 (configuration not stated) | -9.2 | -14.1 | -49.4 | -0.2 | 11.8 | 0.5
O=c1[nH]n2c(=O)c3c([nH]c2c1N=Nc1cccc(Cl)c1)CCCC3 | -1.0 | -1.3 | -30.2 | . | 25.3 | 39.6*
CCc1ccc(/C=C2/C(=O)N(c3ccccc3)C(=S)N2CC(=O)OC)s1 | -0.4 | -10.4 | -15.4 | 0.0 | 16.4 | -4.3
CCNc1oc(COc2cccc(C)c2)nc1C#N | 1.0 | 0.4 | -21.7 | -6.6 | 37.9* | -2.7
Clc1ccc(CSc2nnc(-c3ccncc3)o2)cc1 | -0.1 | -0.5 | -23.3 | -6.4 | 1.4 | -28.9
Cc1oc(-c2ccccc2Cl)nc1CSCC(=O)N1CCCC1 | -2.3 | 0.2 | -32.7 | -14.1 | 44.4* | 32.7*
Cc1ccnc(SCc2cc(=O)c(OC(=O)c3ccco3)co2)n1 | -3.8 | . | -17.9 | 42.4* | 14.2 | -4.2
C=CCOc1ccc(Br)cc1/C=C1/SC(=Nc2ccc(C(=O)O)cc2)NC1=O | -1.8 | -25.1 | . | . | . | 32.5*
CC(C)(C)C1=C(C#N)C(c2ccncc2)C(C#N)=C(N)O1 (configuration not stated) | 0.7 | -6.0 | 14.3 | 8.6 | 4.9 | 0.3
CCCCOc1ccc(C(=O)NNC(=S)NC(=O)CC)cc1 | -2.8 | . | 48.4* | -1.9 | 12.8 | -15.0
COCCC(=O)N1CCCC(C(=O)c2ccc3c4c(cccc24)CC3)C1 (configuration not stated) | 11.0* | -2.5 | . | . | . | 6.2
C#CCNC(=O)C(C)c1ncc(C(F)(F)F)cc1Cl (configuration not stated) | -7.1 | 19.9 | . | . | . | 2.0
CC(=O)Nc1cccc(Oc2ncnc3scc(-c4ccc(C(C)C)cc4)c23)c1 | -6.3 | -33.5 | 1.2 | 0.3 | 59.9* | -32.8
C=CCn1c(SCc2nc(N)nc(N(C)C)n2)nnc1-c1cccnc1 | -3.5 | . | 2.4 | -0.8 | 36.0* | -0.9
O=C(Nc1nc(-c2ccco2)cs1)c1ccccc1 | 2.5 | -6.0 | -68.8 | -10.8 | 12.8 | 62.3*
C/C(=N\Nc1ccc(F)cc1F)c1ccc(Br)s1 | -0.6 | 0.6 | . | . | . | -28.8
Cc1cc(C)nc(/N=c2/ssnc2Cl)c1 | 12.1* | -5.6 | 21.7 | 0.0 | 18.3 | -27.9
O=c1c2sc(-c3ccccc3)cc2nc2n1CCC2 | -0.7 | -8.5 | 82.5* | . | 5.1 | -10.6
Cc1cc(NC(c2ccc(Cl)cc2)c2ccc3cccnc3c2O)no1 (configuration not stated) | 1.9 | 3.5 | 94.5* | -32.7 | 1.6 | -24.5
CCc1cccc2c(C(=O)COC(=O)c3ccc(O)cc3)c[nH]c12 | 3.9 | -2.4 | -13.6 | -1.4 | 12.8 | 6.8
CCCCCCCCCCCCCCCC[n+]1ccc(/C=N/O)cc1 | -0.6 | 9.0 | 99.6* | -12.8 | 0.2 | -40.5
